{"data": "Published values gathered from unrelated publications", "target": "Serine/threonine-protein kinase pim-3 (PIM3, Homo sapiens, UniProt Q86V86)", "note": "Protocols differ between the studies behind these lines."}
{"SMILES": "N[C@H]1CCN(c2nccc(-c3cnn4ncccc34)n2)C1", "test": "binding", "conditions": "1 µM", "remaining binding [%]": 79}
{"SMILES": "CO[C@@H](C)c1c(Nc2ccc([C@@H](N(C)C(=O)C3CCS(=O)(=O)CC3)C(F)(F)F)cc2)cnc2cc(Cl)nn12", "test": "cell-free assay, competition with immobilised ligand", "conditions": "1 µM", "remaining binding [%]": 97}
{"SMILES": "CN(C)c1nccc(-c2cnc3ncccn23)n1", "test": "binding", "conditions": "1 µM", "remaining binding [%]": 88}
{"SMILES": "O=C(c1ccc(Nc2ncc(Cl)c(-c3ccc(Cl)s3)n2)cc1)N1CCC(N2CCCC2)CC1", "test": "binding, competition with immobilised ligand", "conditions": "1 µM", "remaining binding [%]": 73}
{"SMILES": "C[C@@H]1CN(c2cc(-c3nn(C)c4ccc(OC5(C)CC5)cc34)ncn2)C[C@H](C)O1", "test": "cell-free assay, competition with immobilised ligand", "conditions": "1 µM", "remaining binding [%]": 92}
{"SMILES": "C[C@H]1CCN(c2nccc(-c3cnn4ncccc34)n2)C1", "test": "binding", "conditions": "1 µM", "remaining binding [%]": 81}
{"SMILES": "O=C(c1ccc(Nc2nccc(-c3cc4ccccc4s3)n2)cc1)N1CCC(N2CCCC2)CC1", "test": "binding, competition with immobilised ligand", "conditions": "1 µM", "remaining binding [%]": 78}
{"SMILES": "C[C@@H]1CN(c2ccc3ncc(-c4ccc5[nH]nc(C6CC6)c5c4)n3n2)C[C@H](C)O1", "test": "binding, competition with immobilised ligand", "conditions": "0.5 µM", "remaining binding [%]": 33}
{"SMILES": "CC1CCCN1c1nccc(-c2cnn3ncccc23)n1 (stereo not drawn)", "test": "binding", "conditions": "1 µM", "remaining binding [%]": 100}
{"SMILES": "C=CC(=O)N1CCC(C(=O)NCC(=O)N2CCN(c3nc(-c4cnc(N)nc4C(F)F)nc(N4CCOCC4)n3)CC2)CC1", "test": "binding, competition with immobilised ligand", "conditions": "1 µM", "remaining binding [%]": 97}
{"SMILES": "Cc1cnn2ncc(-c3ccnc(N(C)C)n3)c2c1", "test": "binding", "conditions": "1 µM", "remaining binding [%]": 85}
{"SMILES": "O=C(c1ccc(Nc2ncc(Cl)c(-c3cc4ccccc4s3)n2)cc1)N1CCC(N2CCCC2)CC1", "test": "binding, competition with immobilised ligand", "conditions": "1 µM", "remaining binding [%]": 75}
{"SMILES": "CCc1ccccc1C(=O)Nc1n[nH]c2c(C)c(F)c(C3C(C#N)=C(C)N(C)C(C)=C3C#N)cc12", "test": "cell-free assay, competition with immobilised ligand", "conditions": "1 µM", "remaining binding [%]": 100}
{"SMILES": "O=C(NCC1CCOCC1)c1n[nH]cc1NC(=O)c1c(F)cccc1F", "test": "binding, competition with immobilised ligand", "conditions": "1 µM", "remaining binding [%]": 99}
{"SMILES": "CNC(=O)[C@@H]1CC[C@@H](n2c(-c3ccc4cnccc4c3)nc3ccc(C(=O)NCc4cccc(C(N)=O)c4)cc32)C1", "test": "binding, competition with immobilised ligand", "conditions": "1 µM", "remaining binding [%]": 100}
{"SMILES": "c1cnn2ncc(-c3ccnc(N4CCC45COC5)n3)c2c1", "test": "binding", "conditions": "1 µM", "remaining binding [%]": 84}
{"SMILES": "CN([C@@H]1CCc2c(CC(=O)O)c3cc(S(C)(=O)=O)ccc3n2C1)S(=O)(=O)c1ccc(F)cc1", "test": "cell-free assay, competition with immobilised ligand", "conditions": "1 µM", "remaining binding [%]": 100}
{"SMILES": "N#Cc1ccccc1CSc1nnc2c(n1)[nH]c1ccccc12", "test": "binding, competition with immobilised ligand", "conditions": "10 µM", "remaining binding [%]": 74}
{"SMILES": "O=C1CCc2cc(Nc3cc(OC4CCOCC4)c([N+](=O)[O-])cc3Cl)ccc2N1", "test": "cell-free assay, competition with immobilised ligand", "conditions": "1 µM", "remaining binding [%]": 100}
{"SMILES": "CN(c1nccc(-c2cnn3ncccc23)n1)C1CC1", "test": "binding", "conditions": "1 µM", "remaining binding [%]": 100}
{"SMILES": "CSc1cccnc1N1CCN(Cc2nc3ccccc3[nH]2)CC1", "test": "cell-free assay, competition with immobilised ligand", "conditions": "1 µM", "remaining binding [%]": 94}
{"SMILES": "COc1cnc(Nc2cccc(S(N)(=O)=O)c2)nc1N1CCN(c2ccccc2)CC1", "test": "binding, competition with immobilised ligand", "conditions": "1 µM", "remaining binding [%]": 94}
{"SMILES": "CC(=O)Nc1c(C(C)=O)c(=O)n(C)c2nc(-c3ccc(Cl)cc3Cl)c(-c3ccc(Cl)cc3)cc12", "test": "cell-free assay, competition with immobilised ligand", "conditions": "1 µM", "remaining binding [%]": 100}
{"SMILES": "Nc1ncc2c(n1)-c1c([nH]c3ccc(C#CC4CC4)cc13)CCCC2", "test": "binding, competition with immobilised ligand", "conditions": "1 µM", "remaining binding [%]": 76}
